Data taken from ChEMBL document CHEMBL1152606, “Thienylhalomethylketones: Irreversible glycogen synthase kinase 3 inhibitors as useful pharmacological tools” (Bioorg Med Chem, 2009).
The source made the active and inactive calls. The calls are words filed in the database; no cut-off is given here.

Legend:
[1] = target: T1, Glycogen synthase kinase-3 beta (Homo sapiens, UniProt P49841); assay: Noncompetitive inhibition of GSK3-beta by double-reciprocal plotting in presence of increasing ATP
Procedure, shortened: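 Lineweaver-Burk analysis with ATP varied 6.5–100 µM and inhibitor 1–2 µM, GS-1 fixed at 15 µM; 20 min [γ-32P] incorporation into GS-1, V as pmol phosphate/20 min.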

[2] = target: T1, Glycogen synthase kinase-3 beta; assay: Noncompetitive inhibition of GSK3-beta by double-reciprocal plotting in presence of 15 uM ATP
Procedure, shortened: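 Double-reciprocal kinetics: GS-1 varied 6.5–100 µM with inhibitor 1–2 µM at fixed 15 µM ATP; [γ-32P] filter assay, V as pmol phosphate/20 min; each point mean of three experiments.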

Rattus norvegicus [3] = species on record: Rattus norvegicus; assay: Inhibition of rat CAM2 at 10 uM by liquid scintillation counting in presence of [33gammaP]ATP
Procedure, shortened: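 CaM kinase II from rat brain; [γ33-P]ATP plus autocamtide-2 (5 µM); staurosporine reference; labelled autocamtide-2 counted by liquid scintillation; compounds at 10 µM.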

[4] = target: Epidermal growth factor receptor (Homo sapiens) (UniProt P00533); assay: Inhibition of EGFR in human A431 at 10 uM by liquid scintillation counting in presence of [33gammaP]ATP
Procedure, shortened: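 EGFR kinase from A-431 cells; substrate [γ33-P]ATP plus poly GAT (0.48 mg/mL); PD 153035 reference; product measured by liquid scintillation; compounds at 10 µM.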

[5] = target: Insulin receptor (Homo sapiens) (UniProt P06213); assay: Inhibition of human recombinant IR at 10 uM by liquid scintillation counting in presence of [33gammaP]ATP
Sequence of Insulin receptor (Homo sapiens) (P06213 28-758 limits assumed): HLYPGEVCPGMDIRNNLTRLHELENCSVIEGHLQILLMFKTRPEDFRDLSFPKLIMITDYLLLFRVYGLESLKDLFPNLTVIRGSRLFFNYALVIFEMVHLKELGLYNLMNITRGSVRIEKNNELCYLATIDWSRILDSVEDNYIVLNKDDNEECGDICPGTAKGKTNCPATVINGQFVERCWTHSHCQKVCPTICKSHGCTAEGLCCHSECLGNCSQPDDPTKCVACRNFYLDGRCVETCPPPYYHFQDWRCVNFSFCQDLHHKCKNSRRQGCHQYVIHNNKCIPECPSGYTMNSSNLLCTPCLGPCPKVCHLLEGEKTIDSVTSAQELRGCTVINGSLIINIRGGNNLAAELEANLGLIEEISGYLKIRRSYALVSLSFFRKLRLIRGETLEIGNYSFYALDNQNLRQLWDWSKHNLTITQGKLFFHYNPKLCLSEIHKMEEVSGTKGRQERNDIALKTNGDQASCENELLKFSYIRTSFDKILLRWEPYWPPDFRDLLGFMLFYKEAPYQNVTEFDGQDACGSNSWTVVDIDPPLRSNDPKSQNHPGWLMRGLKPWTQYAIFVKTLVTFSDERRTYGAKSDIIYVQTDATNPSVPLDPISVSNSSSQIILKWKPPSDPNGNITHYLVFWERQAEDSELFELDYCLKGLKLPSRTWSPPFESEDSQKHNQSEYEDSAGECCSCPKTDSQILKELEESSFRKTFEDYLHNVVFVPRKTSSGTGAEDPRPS
Sequence of Insulin receptor (Homo sapiens) (P06213 763-1382 limits assumed): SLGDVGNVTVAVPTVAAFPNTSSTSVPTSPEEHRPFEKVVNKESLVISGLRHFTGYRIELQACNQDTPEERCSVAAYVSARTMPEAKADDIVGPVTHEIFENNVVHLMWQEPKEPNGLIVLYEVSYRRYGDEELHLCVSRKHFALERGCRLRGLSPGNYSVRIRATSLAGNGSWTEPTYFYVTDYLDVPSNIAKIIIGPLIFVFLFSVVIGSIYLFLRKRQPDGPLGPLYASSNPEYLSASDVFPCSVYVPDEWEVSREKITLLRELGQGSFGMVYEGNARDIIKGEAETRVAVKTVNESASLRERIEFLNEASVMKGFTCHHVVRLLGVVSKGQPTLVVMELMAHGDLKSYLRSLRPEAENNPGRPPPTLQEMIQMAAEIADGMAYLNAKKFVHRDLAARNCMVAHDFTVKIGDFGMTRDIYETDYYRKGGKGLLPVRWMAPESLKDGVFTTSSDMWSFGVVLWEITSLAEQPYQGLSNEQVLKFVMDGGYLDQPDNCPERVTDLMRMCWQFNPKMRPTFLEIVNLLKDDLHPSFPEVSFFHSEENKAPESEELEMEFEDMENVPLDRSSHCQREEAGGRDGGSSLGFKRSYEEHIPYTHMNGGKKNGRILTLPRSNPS
Procedure, shortened: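 Human recombinant insulin receptor kinase; [γ33-P]ATP plus poly GT (0.03 mg/mL); staurosporine reference; liquid scintillation detection; 10 µM compound.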

Rattus norvegicus [6] = species on record: Rattus norvegicus; assay: Inhibition of rat recombinant MAPK at 10 uM by liquid scintillation counting in presence of [33gammaP]ATP
Procedure, shortened: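 Rat recombinant ERK42 MAP kinase expressed in E. coli; [γ33-P]ATP with MBP (0.5 mg/mL); staurosporine reference; liquid scintillation read-out; 10 µM compound.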

[7] = target: Dual specificity mitogen-activated protein kinase kinase 1 (Oryctolagus cuniculus) (UniProt P29678); assay: Inhibition of rabbit recombinant MEK1 expressed in Escherichia coli at 10 uM by liquid scintillation counting in presence of [33gammaP]ATP
Sequence of Dual specificity mitogen-activated protein kinase kinase 1 (Oryctolagus cuniculus) (P29678 whole entry): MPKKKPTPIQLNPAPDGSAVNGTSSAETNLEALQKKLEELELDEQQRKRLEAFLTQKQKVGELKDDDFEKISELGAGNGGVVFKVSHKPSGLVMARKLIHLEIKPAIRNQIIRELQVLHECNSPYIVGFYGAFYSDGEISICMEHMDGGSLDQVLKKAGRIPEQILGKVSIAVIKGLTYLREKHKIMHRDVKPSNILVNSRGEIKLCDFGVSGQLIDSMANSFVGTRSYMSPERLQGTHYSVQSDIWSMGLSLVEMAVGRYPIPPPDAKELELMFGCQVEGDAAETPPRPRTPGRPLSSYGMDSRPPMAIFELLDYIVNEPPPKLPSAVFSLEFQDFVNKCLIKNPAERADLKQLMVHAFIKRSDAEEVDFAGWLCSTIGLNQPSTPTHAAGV
Procedure, shortened: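 Rabbit recombinant MEK1 from E. coli; ATP plus unactivated MAP kinase (0.01 mg/mL) as substrate; staurosporine reference; liquid scintillation detection; 10 µM.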

Bos taurus = species on record: Bos taurus; assay: Inhibition of bovine thymus p56LCK at 10 uM by liquid scintillation counting in presence of [33gammaP]ATP
Procedure, shortened: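 p56lck from bovine thymus; [γ33-P]ATP with polyGT (0.5 mg/mL) substrate; staurosporine reference; liquid scintillation read-out; compounds tested at 10 µM.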

[8] = target: Proto-oncogene tyrosine-protein kinase Src (Homo sapiens) (UniProt P12931); assay: Inhibition of Src at 10 uM
Sequence of Proto-oncogene tyrosine-protein kinase Src (Homo sapiens) (P12931 2-536 limits assumed): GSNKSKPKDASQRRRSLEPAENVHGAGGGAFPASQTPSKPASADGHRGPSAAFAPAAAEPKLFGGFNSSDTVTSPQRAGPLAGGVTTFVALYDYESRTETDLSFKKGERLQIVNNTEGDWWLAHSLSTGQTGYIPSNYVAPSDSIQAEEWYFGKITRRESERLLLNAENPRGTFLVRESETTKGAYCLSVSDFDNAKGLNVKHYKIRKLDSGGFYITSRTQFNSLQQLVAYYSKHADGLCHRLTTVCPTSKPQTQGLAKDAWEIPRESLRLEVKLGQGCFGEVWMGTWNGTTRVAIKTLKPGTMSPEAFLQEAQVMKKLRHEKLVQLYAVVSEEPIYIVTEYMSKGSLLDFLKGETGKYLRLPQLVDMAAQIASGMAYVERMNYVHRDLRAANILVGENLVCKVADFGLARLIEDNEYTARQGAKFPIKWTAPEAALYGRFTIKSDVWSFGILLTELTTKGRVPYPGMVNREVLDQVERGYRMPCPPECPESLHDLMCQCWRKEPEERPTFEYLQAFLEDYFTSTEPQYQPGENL

[9] = target: D(2) dopamine receptor (Homo sapiens) (UniProt P14416); assay: Displacement of [3H]spiperone from human recombinant dopamine D2 receptor expressed in CHO cells at 10 uM; format: cell-based
Sequence of D(2) dopamine receptor (Homo sapiens) (P14416 whole entry): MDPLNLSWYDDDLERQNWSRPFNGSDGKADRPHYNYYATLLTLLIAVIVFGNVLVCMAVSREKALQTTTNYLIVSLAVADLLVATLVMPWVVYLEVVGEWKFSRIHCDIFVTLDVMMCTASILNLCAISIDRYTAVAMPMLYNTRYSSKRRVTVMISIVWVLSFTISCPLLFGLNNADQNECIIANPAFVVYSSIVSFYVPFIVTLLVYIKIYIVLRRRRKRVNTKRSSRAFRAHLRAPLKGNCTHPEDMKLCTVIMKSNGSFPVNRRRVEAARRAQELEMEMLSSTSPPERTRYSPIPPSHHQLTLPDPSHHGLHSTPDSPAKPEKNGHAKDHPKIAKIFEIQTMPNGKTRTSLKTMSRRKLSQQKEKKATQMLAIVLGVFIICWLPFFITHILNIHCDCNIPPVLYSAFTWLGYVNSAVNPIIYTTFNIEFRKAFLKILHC
Procedure, shortened: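 Human recombinant D2 receptor expressed in CHO cells; [3H]spiperone ligand at 0.3 nM; (+)-buctaclamol as reference compound.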

[10] = target: T2, Alpha-2A adrenergic receptor (Rattus norvegicus) (UniProt P22909); assay: Displacement of [3H]RX821002 from alpha2 adrenoceptor in rat cerebral cortex at 10 uM; format: tissue-based
T2 sequence (whole entry): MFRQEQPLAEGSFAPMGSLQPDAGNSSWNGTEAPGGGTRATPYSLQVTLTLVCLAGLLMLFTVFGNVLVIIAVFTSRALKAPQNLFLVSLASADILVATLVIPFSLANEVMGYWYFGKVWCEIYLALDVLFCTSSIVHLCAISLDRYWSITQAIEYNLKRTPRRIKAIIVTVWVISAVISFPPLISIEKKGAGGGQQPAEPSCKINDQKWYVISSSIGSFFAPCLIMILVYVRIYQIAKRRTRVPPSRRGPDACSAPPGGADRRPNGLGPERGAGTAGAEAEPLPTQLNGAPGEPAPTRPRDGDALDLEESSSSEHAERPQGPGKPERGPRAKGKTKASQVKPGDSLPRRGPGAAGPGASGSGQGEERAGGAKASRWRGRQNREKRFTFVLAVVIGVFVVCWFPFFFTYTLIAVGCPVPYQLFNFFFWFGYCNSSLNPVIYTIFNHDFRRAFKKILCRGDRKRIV
Procedure, shortened: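 Rat cerebral cortex source; [3H]RX 821002 ligand at 0.5 nM; yohimbine as reference compound; non-selective alpha-2 site.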

[11] = target: D(3) dopamine receptor (Homo sapiens) (UniProt P35462); assay: Displacement of [3H]spiperone from human recombinant dopamine D3 receptor expressed in CHO cells at 10 uM; format: cell-based
Sequence of D(3) dopamine receptor (Homo sapiens) (P35462 whole entry): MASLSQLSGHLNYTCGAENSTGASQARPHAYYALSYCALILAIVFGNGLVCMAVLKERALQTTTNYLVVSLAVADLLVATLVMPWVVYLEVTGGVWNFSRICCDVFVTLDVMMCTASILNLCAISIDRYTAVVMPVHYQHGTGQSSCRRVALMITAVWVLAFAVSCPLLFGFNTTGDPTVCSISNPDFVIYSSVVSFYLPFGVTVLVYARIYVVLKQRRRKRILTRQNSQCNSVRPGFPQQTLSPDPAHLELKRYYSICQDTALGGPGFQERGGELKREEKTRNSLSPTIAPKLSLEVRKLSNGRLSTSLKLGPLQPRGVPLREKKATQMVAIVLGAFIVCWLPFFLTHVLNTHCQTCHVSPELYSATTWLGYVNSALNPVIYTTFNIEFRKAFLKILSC
Procedure, shortened: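 Human recombinant D3 receptor from CHO cells; [3H]spiperone 0.3 nM as ligand; (+)-buctaclamol reference compound.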

Rattus norvegicus [12] = species on record: Rattus norvegicus; assay: Displacement of [3H]AMPA from AMPA receptor in rat cerebral cortex at 10 uM; format: tissue-based
[13] = target: Glutamate NMDA receptor (Rattus norvegicus) (UniProt P35439+Q00959+Q00960+Q00961+Q62645+Q8VHN2+Q9R1M7); assay: Displacement of [3H]CGP39653 from NMDA receptor in rat cerebral cortex at 10 uM; format: tissue-based
[14] = Displacement of [3H]QNB from muscarinic receptor at 10 uM
Rattus norvegicus [15] = species on record: Rattus norvegicus; assay: Displacement of [3H]cystisine from alpha-BGTX insensitive nicotinic acetylcholine receptor in rat cerebral cortex at 10 uM; format: tissue-based
Rattus norvegicus [16] = species on record: Rattus norvegicus; assay: Displacement of [3H]cystisine from alpha-BGTX sensitive nicotinic acetylcholine receptor in rat cerebral cortex; format: tissue-based; set-up: concentration or dose not given beside the values; details: concentration not given here
[17] = target: T1, Glycogen synthase kinase-3 beta; assay: Irreversible inhibition of GSK3-beta mediated phosphorylation measured after careful washes by liquid scintillation counting
Procedure, shortened: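 His-tagged recombinant GSK-3β immobilised on nickel agarose, incubated 20 min at 37 °C with inhibitor, 15 µM ATP, [γ-32P]ATP and GS-1 in Tris/MgCl2/EGTA/EDTA pH 7.5; gel pelleted, washed three times in Tris-MgCl2 buffer, then reassayed 15 min with fresh ATP/GS-1; P81 filter scintillation; activity relative to identically handled control.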

[18] = target: Glycogen synthase kinase-3 beta (Mus musculus) (UniProt Q9WV60); assay: Inhibition of GSK-3-beta-mediated tau phosphorylation in mouse granule cerebellar neurons cells after 16 hrs by Western blot
Sequence of Glycogen synthase kinase-3 beta (Mus musculus) (Q9WV60 whole entry, looked up): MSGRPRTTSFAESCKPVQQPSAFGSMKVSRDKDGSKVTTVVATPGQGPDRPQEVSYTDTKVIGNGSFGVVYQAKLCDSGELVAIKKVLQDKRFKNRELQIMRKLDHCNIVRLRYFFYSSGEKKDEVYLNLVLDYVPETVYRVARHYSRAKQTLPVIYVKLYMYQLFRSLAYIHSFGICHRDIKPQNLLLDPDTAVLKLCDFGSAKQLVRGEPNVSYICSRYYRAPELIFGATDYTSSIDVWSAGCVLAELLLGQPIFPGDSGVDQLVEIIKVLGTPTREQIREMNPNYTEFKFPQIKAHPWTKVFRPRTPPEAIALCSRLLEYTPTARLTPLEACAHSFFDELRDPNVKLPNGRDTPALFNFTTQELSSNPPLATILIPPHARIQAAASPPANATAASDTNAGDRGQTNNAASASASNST
Procedure, shortened: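 Cerebellar granule neurons from P6 mice, plated on poly-L-lysine and grown 48 h in serum-free neurobasal/B-27 with 12.5 mM KCl; compounds 0.5–25 µM; LiCl 10 mM positive control with excess myo-inositol; lysates blotted with PHF-1 and Tau-1, normalised to β-actin, densitometry; mean of three experiments, control = 100 r.u.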

N2a [19] = assay: Induction of neurite growth in mouse Neuro2a cells at 2 uM after 16 hrs by phase-contrast photography; format: functional, cell-based
Procedure, shortened: (§1)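 Neuro2A mouse neuroblastoma cells grown in DMEM with 10% heat-inactivated FCS, 2 mM glutamine and antibiotics; compounds added in serum-containing medium for 16 h; control received DMSO; neurite/cytoplasmic extensions scored by phase-contrast photography.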

[20] = target: Tyrosine-protein kinase ABL1 (Mus musculus) (UniProt P00520); assay: Inhibition of mouse recombinant Abl expressed in Escherichia coli at 10 uM by fluorescence polarization
Sequence of Tyrosine-protein kinase ABL1 (Mus musculus) (P00520 whole entry): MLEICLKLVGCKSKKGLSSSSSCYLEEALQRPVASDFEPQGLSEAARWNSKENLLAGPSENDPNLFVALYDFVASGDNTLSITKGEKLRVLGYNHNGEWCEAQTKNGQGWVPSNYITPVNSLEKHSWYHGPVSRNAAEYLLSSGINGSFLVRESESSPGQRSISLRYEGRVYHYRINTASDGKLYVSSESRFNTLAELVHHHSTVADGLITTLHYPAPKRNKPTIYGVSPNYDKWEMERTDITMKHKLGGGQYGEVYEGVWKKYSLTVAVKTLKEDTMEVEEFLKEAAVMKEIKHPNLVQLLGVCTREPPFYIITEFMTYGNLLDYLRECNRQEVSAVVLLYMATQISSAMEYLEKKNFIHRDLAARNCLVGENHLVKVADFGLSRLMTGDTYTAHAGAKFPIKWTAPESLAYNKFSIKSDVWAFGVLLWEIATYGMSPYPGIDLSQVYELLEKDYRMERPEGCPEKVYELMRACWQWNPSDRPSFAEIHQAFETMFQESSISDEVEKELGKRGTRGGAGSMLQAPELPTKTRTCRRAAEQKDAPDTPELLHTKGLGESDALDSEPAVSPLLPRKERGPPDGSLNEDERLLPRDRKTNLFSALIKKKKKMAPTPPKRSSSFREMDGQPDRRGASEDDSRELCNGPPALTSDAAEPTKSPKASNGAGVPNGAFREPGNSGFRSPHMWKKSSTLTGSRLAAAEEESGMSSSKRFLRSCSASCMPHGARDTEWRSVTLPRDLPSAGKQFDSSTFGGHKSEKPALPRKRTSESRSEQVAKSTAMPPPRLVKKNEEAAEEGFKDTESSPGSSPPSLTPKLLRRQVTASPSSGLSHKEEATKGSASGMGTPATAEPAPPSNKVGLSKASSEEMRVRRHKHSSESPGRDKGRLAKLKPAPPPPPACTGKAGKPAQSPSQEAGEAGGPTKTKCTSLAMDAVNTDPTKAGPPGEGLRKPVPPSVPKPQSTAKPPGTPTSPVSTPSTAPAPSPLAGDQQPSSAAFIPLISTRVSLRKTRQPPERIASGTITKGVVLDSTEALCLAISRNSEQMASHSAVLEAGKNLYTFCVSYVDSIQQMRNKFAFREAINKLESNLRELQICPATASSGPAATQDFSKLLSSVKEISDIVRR

[21] = test system: 5-HT (non-selective) serotonin receptor (Rattus norvegicus); assay: Inhibition of [3H]serotonine binding to non-selective 5-HT serotoninergic receptor in rat cerebral cortex at 10 uM
N2a [22] = assay: Induction of neurite growth in mouse Neuro2a cells at 0.2 uM after 16 hrs by phase-contrast photography; format: functional, cell-based; procedure, shortened: as §1

T1 sequence (P49841 whole entry, looked up): as the sequence (Q9WV60 whole entry, looked up) above, with P390T, A392T, T400A, A402T counted along it

Which inhibition [1] does the source give for `O=C(CCl)c1c(Br)sc(Cl)c1Cl` here?
Its inhibition is “Active”.

And the inhibition [2]?
The inhibition was “Active”.

And the inhibition (Rattus norvegicus [3])?
The inhibition was under 10%.

What about the inhibition [4] of the same molecule?
Its inhibition is under 10%.

And the inhibition [5]?
The inhibition was under 10%.

And the inhibition (Rattus norvegicus [6])?
Its inhibition is under 10%.

And the inhibition [7]?
Its inhibition is under 10%.

What about the inhibition (Bos taurus) of the same molecule?
The inhibition was 33%.

And the inhibition [8]?
Its inhibition is 26%.

What about the inhibition [9] of the same molecule?
The inhibition was 31%.

And the inhibition [10]?
The inhibition was under 10%.

What about the inhibition [11] of the same molecule?
The inhibition was under 10%.

And the inhibition (Rattus norvegicus [12])?
The inhibition was under 10%.

And the inhibition [13]?
The inhibition was 13%.

What about the inhibition [14] of the same molecule?
The inhibition was under 10%.

What about the inhibition (Rattus norvegicus [15]) of the same molecule?
The inhibition was under 10%.

What about the inhibition (Rattus norvegicus [16]) of the same molecule?
Its inhibition is under 10%.

What about the Activity [17] of the same molecule?
Its Activity is “Active”.

What about the Activity [18] of the same molecule?
The Activity was “Active”.

And the Activity (N2a [19])?
Its Activity is “Active”.

What about the inhibition [20] of the same molecule?
The inhibition was under 10%.

And the inhibition [21]?
Its inhibition is under 10%.

What does the source list for `O=C(CCl)c1cc(Br)c(Br)s1`?
inhibition (Rattus norvegicus [3]): < 10%; inhibition [4]: < 10%; inhibition [5]: < 10%; inhibition (Rattus norvegicus [6]): < 10%; inhibition [7]: < 10%; inhibition (Bos taurus): < 10%; inhibition [8]: 69%; inhibition [9]: < 10%; inhibition [10]: < 10%; inhibition [11]: < 10%; inhibition (Rattus norvegicus [12]): < 10%; inhibition [13]: < 10%; inhibition [14]: < 10%; inhibition (Rattus norvegicus [15]): < 10%; inhibition (Rattus norvegicus [16]): < 10%; Activity [17]: Active; inhibition [20]: < 10%; inhibition [21]: < 10%

With `O=C(CCl)c1csc(C(=O)CCl)c1` as the molecule, how does the inhibition [1] read?
Its inhibition is “Active”.

What about the inhibition [2] of the same molecule?
The inhibition was “Active”.

What about the inhibition (Rattus norvegicus [3]) of the same molecule?
Its inhibition is 21%.

What about the inhibition [4] of the same molecule?
Its inhibition is 16%.

And the inhibition [5]?
Its inhibition is 12%.

What about the inhibition (Rattus norvegicus [6]) of the same molecule?
The inhibition was under 10%.

And the inhibition [7]?
Its inhibition is under 10%.

And the inhibition (Bos taurus)?
Its inhibition is 49%.

And the inhibition [8]?
Its inhibition is 94%.

And the inhibition [9]?
The inhibition was under 10%.

And the inhibition [10]?
The inhibition was 10%.

What about the inhibition [11] of the same molecule?
The inhibition was under 10%.

And the inhibition (Rattus norvegicus [12])?
The inhibition was 25%.

And the inhibition [13]?
Its inhibition is under 10%.

What about the inhibition [14] of the same molecule?
The inhibition was under 10%.

And the inhibition (Rattus norvegicus [15])?
The inhibition was under 10%.

What about the inhibition (Rattus norvegicus [16]) of the same molecule?
The inhibition was under 10%.

What about the Activity [18] of the same molecule?
The Activity was “Active”.

What about the Activity (N2a [22]) of the same molecule?
The Activity was “Active”.

What about the inhibition [20] of the same molecule?
Its inhibition is under 10%.

And the inhibition [21]?
The inhibition was under 10%.
